# Compound activity deposited in PubChem by several laboratories.
# An excerpt weighted towards active compounds, which were near 3.1% of everything screened.
# Apaf-1 inh: human Apaf-1 inhibition; inhibition, % at 20 µM; actives 0.71% (n = 330,000); O14727; reconstituted apoptosome caspase-3 activity, DEVD-Rh110 fluorescence; active = inhibition of at least 40% at 20 µM;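 note: plate controls were DMSO wells for no effect and DEVD-CHO caspase inhibitor wells for full effect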
#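 Medium: Hepes buffer, pH 7.5 / System: biochemical Apaf-1 apoptosome reconstitution / Measured by: Rh110 fluorescence, excitation 480 nm, emission 540 nm / Times: compound with Apaf-1, dATP, procaspase-3 30 min, then 50 min reaction, room temperature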
# MEKK2 WT-MEK5: raises or lowers MEK5 binding to wildtype human MEKK2 PB1 domain; actives 1.1% (n = 290,000); bead flow cytometry, Alexa488-MEK5 binding to MEKK2 WT; actives lie on both sides; AID 1531; Q9Y2U5; binding response (% of control), % at 10 µM; in the data active = binding response below about 67% or above about 130%
# PREPL inhibitor: inhibitors of human prolyl oligopeptidase-like enzyme PREPL; Q4J6C6; recombinant PREPL, fluorescence polarization activity-based probe; actives 0.68% (n = 320,000); inhibition, % at 5.96 µM; in the data active = inhibition above about 43%;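 note: 0% = enzyme with DMSO and 100% = wells lacking enzyme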
# UBC13 polyUb: blocks human UBC13 polyubiquitin chain formation; AID 485273; TR-FRET; inhibition, % at 20 µM; P61088; actives 0.47% (n = 330,000); in the data active = inhibition above about 45%, passing the limit was not always enough
# Target sequence (P61088 whole entry, looked up): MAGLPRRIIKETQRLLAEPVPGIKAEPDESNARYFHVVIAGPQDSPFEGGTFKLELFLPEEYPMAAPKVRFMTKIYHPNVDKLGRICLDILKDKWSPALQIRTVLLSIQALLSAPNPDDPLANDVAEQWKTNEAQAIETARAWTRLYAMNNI
# MEKK3 PB1 HTS: raises or lowers MEK5 binding to the human MEKK3 PB1 domain; actives 1.4% (n = 290,000); bead-based flow cytometry, Alexa488-MEK5 binding to MEKK3; actives lie on both sides; 0 = blocked by unlabeled MEK5, 100 = vehicle; AID 1529; binding response (% of control), % at 10 µM;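 active = binding response more than 3 SD above or below the average of its plate-row segment, actives on both sides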;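 note: Alexa488 bead fluorescence after subtracting the streptavidin-only scavenger bead signal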
# MEKK2mut PB1 HTS: signal of MEK5 binding to mutant human MEKK2 PB1 domain; percent response, % at 10 µM; AID 1530; bead flow cytometry, Alexa488-MEK5 binding to MEKK2 mutant; actives 0.35% (n = 290,000); in the data active = percent response above about 24%, passing the limit was not always enough
# MEKK2wt confirm: raises or lowers MEK5 binding to wildtype human MEKK2, retest; bead flow cytometry, Alexa488-MEK5 binding to MEKK2 WT; actives lie on both sides; AID 1892; binding response (% of control), % at 10 µM; actives 2.4% (n = 5,900); shares compounds with MEKK3 PB1 HTS; in the data active = binding response below about 16% or above about 210%; inactive = in between
# MEKK2mut-MEK5: signal of MEK5 binding to mutant human MEKK2, retest; shares compounds with MEKK3 PB1 HTS; bead flow cytometry, Alexa488-MEK5 binding to MEKK2 mutant; percent response, % at 10 µM; actives 2% (n = 5,900); in the data active = percent response mostly above about 71%, no sharp cut-off; inactive = mostly below about 38%;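 note: higher means compound restores mutant binding toward wildtype level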
# MEKK3-MEK5 inh: MEKK3-MEK5 PB1 inhibition, single concentration confirmation; actives 1.8% (n = 5,900); binding response (% of control), % at 10 µM; shares compounds with MEKK3 PB1 HTS; AID 1894; bead flow cytometry, Alexa488-MEK5 binding to MEKK3; hits give low values;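 active = binding response below 72% of control, or above a set upper limit, though filed actives all read lower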;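 note: 100% = DMSO only wells and 0% = binding blocked by excess unlabeled MEK5; lower values mean stronger disruption of MEK5 binding to MEKK3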
# The depositor's hits bear a star; . = no result given; [ ] = dose if it differs, or a comment.
SMILES,Apaf-1 inh,MEKK2 WT-MEK5,PREPL inhibitor,UBC13 polyUb,MEKK3 PB1 HTS,MEKK2mut PB1 HTS,MEKK2wt confirm,MEKK2mut-MEK5,MEKK3-MEK5 inh
O=c1c([N+](=O)[O-])c[nH]c2ccccc12,-3,106,-7,-6,135*,0,99,1,101
Cc1ccc(S(=O)(=O)N2CCN(C(=O)c3ccccc3Cc3ccccc3)CC2)c(C)c1,27,98,21,4,104,1,.,.,.
Cc1ccc(C(=O)Nc2ncc3c(Cl)cccc3n2)cc1,8,109,-7,-2,109,25*,104,2,105
CCc1nn(CC(=O)N2CCCCCC2)c(=O)c2cc3ccccc3n12,7,101,17,-10,101,-2,.,.,.
CCOC(=O)C1=C(C)Nc2sc(C(=O)c3ccc(F)cc3)c(N)c2C1c1ccc(C(=O)OC)cc1 (centres undefined),4,98,10,-1,93,7,.,.,.
Cc1cccc(C)c1NC(=O)CNC(=O)CCNC(=O)c1ccco1,3,.,3,-5,.,.,.,.,.
C=CCc1cccc(CNc2c(C)cc(C)cc2C)c1O,10,83,14,-4,70*[inhibitor],-6,98,-8,97
Cc1cc(C(=O)COC(=O)CC2Sc3ccccc3NC2=O)c(C)n1-c1ccccc1 (centres undefined),5,105,-28,0,136*,0,93,-10,96
COc1ccc(C(=O)C[n+]2ccc(N(C)C)cc2)cc1,-13,120,-3,6,135*,29,105,-4,105
CN(C)Cc1c(O)ccc2ccccc12,8,103,6,-3,101,3,.,.,.
CCOC(=O)c1ccc(Nc2nc(N)c3cc(OC)c(OC)cc3n2)cc1,54*,141*,17,34,113,30*,169,37,106
CCCCOc1cccc(C(=O)NC(=S)Nc2cccc(NC(=O)c3ccccc3Cl)c2)c1,11,105,-1,-6,137*,1,100,-3,102
CCN1CCN(C(=O)CCn2c(=O)c3cccn3c3cccnc32)CC1,-17,101,1,1,102,1,.,.,.
CC1=CS(=O)(=O)CC1Sc1ncn[nH]1 (centres undefined),-2,76,-7,-9,64*[inhibitor],5,42,0,81
CC(C)=CCc1c(O)cc(O)c2c(=O)c3c(CC=C(C)C)c(O)ccc3oc12,3,137*,2,-21,104,8,107,3,98
Cc1ccc(-n2cc(CNCCCn3cccn3)c(-c3cccc(C)c3)n2)cc1,-6,138*,-18,8,104,24,143,15,104
COc1ccc(C2c3ccc4ccccc4c3Oc3ncn(CCN4CCOCC4)c(=N)c32)cc1 (centres undefined),24,179*,44*,4,108,24,172,42,112
CCN(CC)c1ccc(C=Nc2ccc(N(C)C)cc2)c(O)c1,44*,-21*,17,-75,94,79*,100,-7,101
Cc1ccc(SCc2nc3ccccc3[nH]2)cc1,-10,2.0*[inhibitor],2,8,2.0*[inhibitor],-37,104,8,106
CCOC(=O)Cc1c(C)nc2c(-c3ccc(Cl)cc3)c(C)nn2c1C,17,.,8,1,0.0*[inhibitor],-34,90,-10,89
Cc1cc(-c2nn(-c3ccccc3F)cc2CN2CCN(c3ccncc3)CC2)c(C)s1,23,172*,13,22,106,41,185,56,112
CC1CCCCN1C(=O)C(=O)c1cn(CC(=O)N2CCCC2)c2ccccc12 (centres undefined),10,-3.0*[inhibitor],8,-2,1.0*[inhibitor],-15,103,2,103
O=C(CCC(=O)N1CCN(c2ccccc2)CC1)Nc1nnc(C2CCCCC2)s1,6,102,3,1,110,6,.,.,.
CCc1nc2c(oc3ccccc32)c(=O)[nH]1,-3,92,0,-1,90,-5,.,.,.
Cn1c(-c2ccc(C=O)s2)nc2c3ccccc3c3ccccc3c21,12,63*[inhibitor],14,-5,90,-19,75,-12,94
SMILES,Apaf-1 inh,MEKK2 WT-MEK5,PREPL inhibitor,UBC13 polyUb,MEKK3 PB1 HTS,MEKK2mut PB1 HTS,MEKK2wt confirm,MEKK2mut-MEK5,MEKK3-MEK5 inh
Oc1ccc(/C=N\Nc2nncc(-c3ccccc3)n2)cc1,-8,91,13,2,93,-13,.,.,.
COc1ccc(-c2noc(N3CCC(C(=O)NC(C)c4ccccc4)CC3)n2)cc1 (centres undefined),9,102,-6,6,101,-3,.,.,.
COc1ccc(/C=C/c2cccc[n+]2C)c(O)c1,-8,105,-1,-45,104,3,.,.,.
CN(C)c1ccc(C(CNS(=O)(=O)c2ccc(F)c(F)c2)c2c[nH]c3ccccc23)cc1 (centres undefined),6,104,16,7,101,2,.,.,.
Nc1cccc(-c2nc3cc(S(=O)(=O)c4ccc5oc(-c6cccc(N)c6)nc5c4)ccc3o2)c1,-2,71,10,-6,69*[inhibitor],-27,86,-18,92
CC1(OC(=O)CCc2ccccc2)C(=O)C=C2C=C(c3ccc(C#N)cc3)N(Cc3ccccc3)C=C2C1=O (centres undefined),13,93,27,-41,102,-15,.,.,.
Cc1oc(-c2ccc(Cl)cc2)nc1CN1CCC(C(=O)NCc2cccs2)CC1,17,126,8,0,116,6,.,.,.
COc1cc(/C=N/NS(=O)(=O)c2ccc(C(C)(C)C)cc2)cc([N+](=O)[O-])c1O,-2,48*[inhibitor],-21,-41,96,14,98,1,106
COc1ccc(C(=O)CSc2ccc(-c3ccccc3)nn2)cc1,-3,97,-27,4,95,6,.,.,.
NC(=O)C1CCN(c2ncc(C(F)(F)F)cc2Cl)CC1,-10,114,2,-4,130*,5,101,0,97
COc1ccc(C2c3c(ncn(Cc4ccco4)c3=N)Oc3ccc4ccccc4c32)cc1 (centres undefined),19,185*,26,-12,106,56*,190,62,112
COCCNC(=O)c1cc(-c2ccccc2)n(Cc2cc(C)no2)n1,-4,.,2,3,.,.,.,.,.
CCOC(=O)C1=CN(Cc2ccco2)S(=O)(=O)N(C)C1c1ccc(F)c(Cl)c1 (centres undefined),17,.,.,.,.,.,.,.,.
Cc1ccc(NC(=O)COC(=O)CC2CCCC2)cc1Cl,-7,82,-3,10,70*[inhibitor],-3,100,0,97
